Data published in ChEMBL document CHEMBL1124636, “3,4-Dihydro-2H-1-benzopyran-2-carboxylic acids and related compounds as leukotriene antagonists” (J Med Chem, 1989).
Activity calls are given as the source filed them. No cut-off for these calls is given here.

Assays:
[1] = target: T1, Cysteinyl leukotriene receptor 1 (Cavia porcellus, UniProt Q2NNR5); assay: Inhibitory activity of compound to block binding of [3H]leukotriene D4 to Cysteinyl leukotriene D4 receptor sites in homogenized guinea pig lung
T1 sequence (Q2NNR5 whole entry): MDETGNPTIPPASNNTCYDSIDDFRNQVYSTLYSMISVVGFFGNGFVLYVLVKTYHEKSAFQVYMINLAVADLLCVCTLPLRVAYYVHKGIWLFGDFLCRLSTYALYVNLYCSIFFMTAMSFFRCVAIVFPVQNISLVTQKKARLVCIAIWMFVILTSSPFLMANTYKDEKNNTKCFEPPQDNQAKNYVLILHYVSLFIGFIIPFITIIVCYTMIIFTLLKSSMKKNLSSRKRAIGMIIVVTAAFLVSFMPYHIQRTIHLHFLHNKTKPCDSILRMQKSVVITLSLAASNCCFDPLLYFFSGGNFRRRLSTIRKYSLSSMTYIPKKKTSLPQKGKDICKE
Method in brief: (§1)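 Lung from male Hartley guinea pigs (400–500 g), homogenized in sucrose/Tris pH 7.5 with protease inhibitors; 30000g membrane pellet in 10 mM PIPES pH 7.5, 50 mM NaCl. Binding: Tyrode, 0.1% BSA, 1 mM glycine, 1 mM cysteine, 3.5 nM [3H]LTD4, 100–200 µg protein, 20 °C, 30 min; glass-fiber filtration. Nonspecific with 10^-6 M LTD4. Triplicate screen at 10 µM; IC50 by linear regression.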

Cavia porcellus [2] = assay: (§2) Inhibition of leukotriene D4 induced bronchoconstriction in anesthetized guinea pigs after aerosol administration as 1% solution; assay type: functional, organism-based
Method in brief: (§3)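 Guinea pigs given propranolol 0.1 mg/kg iv 5 min before 5-min ultrasonic nebulizer exposure to aqueous, NaOH-neutralized drug (% w/v) or distilled water, breathing spontaneously. LTD4 50 µg/kg iv 30 s after exposure; tracheal pressure change.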

Cavia porcellus [3] = assay: as §2; assay type: functional; method in brief: as §3
Cavia porcellus [4] = assay: (§4) Inhibition of leukotriene D4 induced bronchoconstriction in anesthetized guinea pigs after intravenous administration at a dose of 10 mg/kg; assay type: functional
Method in brief: (§5)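 Male Hartley guinea pigs, 400–600 g, urethane 2 g/kg ip, jugular cannula, propranolol 0.1 mg/kg iv 5 min before challenge, succinylcholine 1.2 mg/kg iv, ventilated. Vehicle or drug iv 30 s before LTD4 25 µg/kg iv; tracheal pressure change.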

Cavia porcellus [5] = assay: Inhibition of leukotriene D4 induced bronchoconstriction in anesthetized guinea pigs after intravenous administration; assay type: functional; conditions: read-out: ID50 (the source's name); method in brief: as §5
[6] = target: T2, Cysteinyl leukotriene receptor 1 (Cavia porcellus) (UniProt Q2NNR5); conditions: Lung, 10 uM
T2 sequence (whole entry): T1 sequence (Q2NNR5 whole entry)

Cavia porcellus [7] = assay: Inhibition of leukotriene E4 induced bronchoconstriction in anesthetized guinea pigs after aerosol administration as 1% solution; assay type: functional
Cavia porcellus [8] = assay: Inhibition of leukotriene E4 induced bronchoconstriction in anesthetized guinea pigs after intravenous administration at a dose of 10 mg/kg; assay type: functional
[9] = tested on: Cysteinyl leukotriene receptor (Cavia porcellus); assay: Inhibitory activity to block binding of [3H]leukotriene D4 to LTD4 receptor sites in homogenized guinea pig lung at 10 uM
[10] = target: T1, Cysteinyl leukotriene receptor 1; assay: In vitro activity to inhibit binding of [3H]- leukotriene D4 to receptor sites in guinea pig lung membrane; assay type: cell membranes; method in brief: as §1
Cavia porcellus [11] = assay: In vivo guinea pig bronchoconstriction against leukotriene C4 when administered a compound dose (mg/kg) intravenously; assay type: functional; conditions: Lung, iv, read-out: ID50 (the source's name)
Cavia porcellus [12] = assay: In vivo guinea pig bronchoconstriction against leukotriene D4 when administered a compound dose (mg/kg) intravenously; assay type: functional; conditions: Lung, iv, read-out: ID50 (the source's name); method in brief: as §5
Cavia porcellus [13] = species: Cavia porcellus; assay: In vitro activity to inhibit leukotriene D4 induced contraction of guinea pig trachea; assay type: functional; conditions: read-out: pA2 (converted)
Method in brief: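 Guinea pig tracheal smooth muscle contracted by LTD4; pA2 and Schild slope reported.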

Cavia porcellus [14] = species: Cavia porcellus; assay: In vitro activity to inhibit SRS-A induced contraction of guinea pig ileum
Cavia porcellus [15] = assay: Activity against histamine induced bronchoconstriction in guinea pig (when administered at a concentration of 1%, by aerosol); Not active; assay type: functional, organism-based
Cavia porcellus [16] = assay: Activity against histamine induced bronchoconstriction in guinea pig, no significant inhibition when compound dose (10 mg/kg) given intravenously; Not active.; assay type: functional, organism-based
Cavia porcellus [17] = assay: Activity against platelet activating factor in guinea pig (when administered at a concentration of 1%, by aerosol); Not active; assay type: functional, organism-based
Cavia porcellus [18] = assay: Activity against platelet activating factor in guinea pig, no significant inhibition when compound dose (10 mg/kg) given intravenously; Not active.; assay type: functional, organism-based
Cavia porcellus [19] = assay: In vivo guinea pig bronchoconstriction against leukotriene E4 when administered a compound dose(mg/kg) intravenously; assay type: functional; conditions: Lung, iv, read-out: ID50 (the source's name)
Cavia porcellus [20] = assay: Duration of action of leukotriene D4 as time for inhibition to decrease to 40%, compound was administered at a dose of 10 mg/kg; assay type: ADME, organism-based; set-up: dose 10 mg/kg; conditions: guinea pig, in vivo
Method in brief: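 Intravenous guinea pig bronchoconstriction with LTD4 challenge; drug 10 mg/kg iv. Duration taken as time for inhibition to fall to 40%.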

Cavia porcellus [21] = assay: Duration of action of leukotriene D4 as time for inhibition to decrease to 40%, when compound was administered at a concentration of 1%, for 5 min by aerosol; assay type: ADME, organism-based; conditions: guinea pig, in vivo, inhaled_or_intranasal
Method in brief: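 Aerosol guinea pig bronchoconstriction with LTD4 challenge; drug given as 1% nebulized solution for 5 min. Duration taken as time for inhibition to fall to 40%.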

Cavia porcellus [22] = assay: Duration of action of leukotriene E4 as time for inhibition to decrease to 40%, compound administered at a concentration of 1%,for 5 min by aerosol; assay type: ADME, organism-based; conditions: guinea pig, in vivo, inhaled_or_intranasal
Method in brief: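 Aerosol guinea pig bronchoconstriction with LTE4 challenge; drug given as 1% nebulized solution for 5 min. Duration taken as time for inhibition to fall to 40%.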

Cavia porcellus [23] = assay: Duration of action of leukotriene E4 as time for inhibition to decrease to 40%, compound was administered at a dose of 10 mg/kg; assay type: ADME, organism-based; set-up: dose 10 mg/kg; conditions: guinea pig, in vivo
Method in brief: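 Intravenous guinea pig bronchoconstriction with LTE4 challenge; drug 10 mg/kg iv. Duration taken as time for inhibition to fall to 40%.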

Cavia porcellus [24] = assay: Time taken for inhibition of antigen induced bronchoconstriction in guinea pig to decrease to 40%, compound administered at a concentration of 1%, for 5 min by aerosol; assay type: organism-based; conditions: in vivo, inhaled_or_intranasal
Method in brief: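 Aerosol guinea pig bronchoconstriction with antigen challenge; drug given as 1% nebulized solution for 5 min. Duration taken as time for inhibition to fall to 40%.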

Cavia porcellus [25] = assay: Inhibitory activity to inhibit arachidonic acid induced bronchoconstriction (when administered at a concentration of 1%, by aerosol); Not active; assay type: functional, organism-based
Cavia porcellus [26] = assay: In vivo guinea pig bronchoconstriction against leukotriene C4 when administered at a concentration of 1%, by aerosol; NS means no significant inhibition.; assay type: functional, organism-based; conditions: Lung
[27] = target: Dual specificity calcium/calmodulin-dependent 3',5'-cyclic nucleotide phosphodiesterase 1A (Bos taurus, UniProt P14100); assay: Inhibition of bovine heart Phosphodiesterase 1A
Dual specificity calcium/calmodulin-dependent 3',5'-cyclic nucleotide phosphodiesterase 1A, sequence (P14100 whole entry): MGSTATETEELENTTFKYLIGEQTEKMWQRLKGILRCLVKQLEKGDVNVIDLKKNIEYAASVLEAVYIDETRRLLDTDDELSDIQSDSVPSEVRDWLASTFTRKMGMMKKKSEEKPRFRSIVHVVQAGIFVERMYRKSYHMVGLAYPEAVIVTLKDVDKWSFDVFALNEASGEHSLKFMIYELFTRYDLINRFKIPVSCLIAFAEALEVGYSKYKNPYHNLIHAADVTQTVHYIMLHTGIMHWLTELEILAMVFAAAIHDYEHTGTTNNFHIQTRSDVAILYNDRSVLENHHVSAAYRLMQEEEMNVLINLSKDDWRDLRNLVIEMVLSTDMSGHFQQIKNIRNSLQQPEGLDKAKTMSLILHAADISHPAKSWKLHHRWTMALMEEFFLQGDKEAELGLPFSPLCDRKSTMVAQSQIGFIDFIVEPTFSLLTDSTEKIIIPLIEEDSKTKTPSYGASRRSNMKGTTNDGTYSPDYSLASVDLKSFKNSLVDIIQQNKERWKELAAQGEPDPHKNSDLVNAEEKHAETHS

Cavia porcellus [28] = species: Cavia porcellus; assay: In vitro activity to inhibit SRS-A induced contraction of guinea pig ileum; remark: listed apart in the source
Cavia porcellus [29] = assay: In vivo guinea pig bronchoconstriction against leukotriene B4 (when administered at a concentration of 1%, by aerosol); Not active; conditions: Lung
[30] = target: T2, Cysteinyl leukotriene receptor 1 (Cavia porcellus); assay: as §4; assay type: functional, organism-based; set-up: dose 10 mg/kg; method in brief: as §5
[31] = tested on: Cysteinyl leukotriene receptor (Cavia porcellus); assay: Inhibitory activity of compound to block binding of radiolabeled leukotriene D4 to receptor sites in homogenized guinea pig lung at 10 uM

## CCCc1c(OCCCCCOc2cc3c(cc2C(C)=O)CCC(CCC)(C(=O)O)O3)ccc(C(C)=O)c1O (stereo not drawn)
[1]
  IC50: 2000 nM
Cavia porcellus [2]
  IC50: 0.9 % conc
Cavia porcellus [3]
  Inhibition: 51%
Cavia porcellus [4]
  inhibition in vivo at 10 mg/kg: 56%
Cavia porcellus [5]
  ED50: 8 mg/kg
[6]
  inhibition: 70%

## CCCc1c(OCCCOc2c(C)c(C)c3c(c2C)CCC(C)(C(=O)O)O3)ccc(C(C)=O)c1O (stereo not drawn)
Cavia porcellus [7]
  Inhibition: 53%
Cavia porcellus [8]
  inhibition in vivo at 10 mg/kg: 99%
[9]
  inhibition: 88%

## CCCc1c(OCCCCCOc2cc3c(cc2C(C)=O)CC[C@@H](C(=O)O)O3)ccc(C(C)=O)c1O
[10]
  IC50: 5000 nM
Cavia porcellus [11]
  ED50: 4 mg/kg
Cavia porcellus [12]
  ED50: 3 mg/kg
Cavia porcellus [13]
  Kb: 631 nM
Cavia porcellus [14]
  IC50: 60 nM

## CCCc1c(OCC(O)COc2ccc3c(=O)cc(C(=O)O)oc3c2CCC)ccc(C(C)=O)c1O (stereo not drawn) [FPL-55712]
Cavia porcellus [2]
  IC50: 0.5 % conc
Cavia porcellus [3]
  Inhibition: 64%
Cavia porcellus [15]
  inhibition: inactive
Cavia porcellus [16]
  inhibition: inactive
Cavia porcellus [17]
  inhibition: inactive
Cavia porcellus [18]
  inhibition: inactive
Cavia porcellus [4]
  inhibition in vivo at 10 mg/kg: 92%
Cavia porcellus [11]
  ED50: 6 mg/kg
Cavia porcellus [12]
  ED50: 2 mg/kg
Cavia porcellus [19]
  ED50: 1 mg/kg
Cavia porcellus [20]
  Duration: 6 min
Cavia porcellus [21]
  Duration: 60 min
Cavia porcellus [22]
  Duration: 50 min
Cavia porcellus [23]
  Duration: 6 min
Cavia porcellus [24]
  Duration: 270 min
Cavia porcellus [5]
  ED50: 2 mg/kg
Cavia porcellus [25]
  inhibition: inactive
Cavia porcellus [13]
  Kb: 1000 nM
Cavia porcellus [26]
  inhibition: inactive
[27]
  IC50: 40000 nM
Cavia porcellus [28]
  IC50: 50 nM
Cavia porcellus [29]
  inhibition: inactive

## CCCc1c(O)c(C(C)=O)cc(O)c1OCCCCCOc1cc2c(cc1C(C)=O)CCC(C(=O)O)O2 (stereo not drawn)
[30]
  inhibition: 0%
[31]
  Inhibition: 0%
